Data reported in ChEMBL document CHEMBL5108054, “Targeting Acute Myelogenous Leukemia Using Potent Human Dihydroorotate Dehydrogenase Inhibitors Based on the 2-Hydroxypyrazolo[1,5-a]pyridine Scaffold: SAR of the Aryloxyaryl Moiety” (J Med Chem, 2022).
Activity calls are given as the source filed them. The calls are words filed in the database; no cut-off is given here.

Experiments:
MV4-11 [1] = test: Induction of apoptosis in human MV4-11 cells assessed as increase in pro-apoptotic activity at 1 uM; type: functional, cell-based
THP-1 [2] = test: Induction of apoptosis in human THP-1 cells assessed as increase in pro-apoptotic activity at 1 uM; type: functional, cell-based
Jurkat = test: Cytotoxicity against human Jurkat T cells assessed as reduction in cell viability at 1 to 100 uM measured after 3 days by propidium iodide staining based CFSE staining; type: functional; conditions: dose 1-100 µM; time 3 day
[3] = Metabolic stability in rat liver microsomes assessed as retention time of parent compound by HPLC-HRMS analysis; type: ADME, Microsome
Procedure, shortened: (§1)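 Controls were heat-inactivated microsomes, no regenerating system, and drug-free blank. Samples were taken at 0, 15, 30, 60 and 120 min and quenched with cold acetonitrile. Analysis was by LC-HRMS (C18, water/acetonitrile gradient, ± ESI), with metabolites predicted by SyGMa.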

MV4-11 [4] = test: Induction of apoptosis in human MV4-11 cells assessed as increase in pro-apoptotic activity at 0.1 uM; type: functional, cell-based
Procedure, shortened: (§2)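 THP1 or MV4-11 cells (1 × 10^4/well) exposed to inhibitor at 0.1 or 1 μM, alone or with dipyridamole 1.0 μM and/or uridine 5 μM, for 3 days. Apoptosis was read as annexin V-FITC staining by flow cytometry. n = 3; ANOVA/Tukey.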

THP-1 [5] = test: Antileukemic activity against human THP-1 cells xenografted in Balb/c mouse assessed as reduction in volume at 20 mg/kg, ip measured twice a week; type: functional, organism-based
THP-1 [6] = test: Antileukemic activity against human THP-1 cells xenografted in Balb/c mouse assessed as reduction in tumor weight at 20 mg/kg, ip; type: functional, organism-based
THP-1 [7] = test: Induction of apoptosis in human THP-1 cells assessed as increase in pro-apoptotic activity at 0.1 uM; type: functional, cell-based; procedure, shortened: as §2
[8] = Metabolic stability in rat liver microsomes assessed as retention time of hydroxyl derivative metabolites by HPLC-HRMS analysis; type: ADME, Microsome; procedure, shortened: as §1
[9] = Metabolic stability in rat liver microsomes assessed as retention time of dihydroxyl derivative metabolite by HPLC-HRMS analysis; type: ADME, Microsome; procedure, shortened: as §1
[10] = Metabolic stability in rat liver microsomes assessed as retention time of hydrogenated dihydroxyl derivative metabolite by HPLC-HRMS analysis; type: ADME, Microsome; procedure, shortened: as §1

Structure (SMILES)	Activity (MV4-11 [1])	Activity (THP-1 [2])	CC30 (Jurkat) [µM]	Retention_time [3] [min]	Activity (MV4-11 [4])	Activity (THP-1 [5])	Activity (THP-1 [6])	Activity (THP-1 [7])	Retention_time [8] [min]	Retention_time [9] [min]	Retention_time [10] [min]
Cc1cc(Oc2ccccc2)c(C(C)C)cc1NC(=O)c1c(O)nn2ccccc12	Active	Active	>100	–	–	–	–	–	–	–	–
Cc1cc(NC(=O)c2c(O)nn3ccccc23)c(C(C)C)cc1Oc1ccccc1	–	–	>100	17.33	Active	Active	Active	Active	–	–	–
O=C(Nc1c(F)c(F)c(-c2ccccc2)c(F)c1F)c1c(O)nn2ccccc12	–	–	–	–	–	–	–	–	13.41	10.59	14.14
